Legend:
Format in all cases: cell-based
[1] = tested on: KKU-100 (cholangiocarcinoma) cells; assay: MTT cytotoxicity assay, KKU-100; details: Homo sapiens, KKU100, 24 h, read-out: Cytotoxic activity, IC50, KKU-100
In short: (§1)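 Cells grown in DMEM/F12 with 10% FBS, penicillin (100 U mL−1) and streptomycin (100 μg mL−1) at 37 °C, 5% CO2, and passaged twice weekly by trypsinization. Seeded at 5 × 10^3 cells per well for 24 h, then exposed to a range of test compound concentrations for 24 h. MTT (5 mg mL−1 stock) added for 2 h, supernatant removed, formazan dissolved in DMSO, absorbance read at 540 nm, and IC50 calculated. Controls: doxorubicin (positive) and 0.75% DMSO (negative).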

[2] = MTT cytotoxicity assay, NHDF; details: human, normal human dermal fibroblasts (NHDF)
In short: as §1

[3] = tested on: Huh-7 (hepatocellular carcinoma) cells; assay: MTT cytotoxicity assay, Huh-7; details: Homo sapiens, Huh-7, 24 h, read-out: Cytotoxic activity, IC50, Huh-7
In short: as §1

[4] = tested on: MDA-MB231 (breast) cells; assay: MTT cytotoxicity assay, MDA-MB231; details: Homo sapiens, MDA-MB-231, 24 h, read-out: Cytotoxic activity, IC50, MDA-MB231
In short: as §1

[5] = tested on: MDA-MB231, Huh-7, KKU-100 and normal human dermal fibroblast (NHDF) cell lines; assay: MTT cytotoxicity assay, all cell lines; details: 24 h, read-out: IC50 values against all the cell lines
In short: as §1

SMILES | IC50 [1] [µM] | IC50 at 24 h [2] [µM] | IC50 [3] [µM] | IC50 [4] [µM] | IC50 [5] [µM]
COc1cccc2c1C(=O)c1c(O)c3c(c(O)c1C2=O)C[C@@](O)(C(=O)CO)C[C@@H]3O[C@H]1C[C@H](N)[C@H](O)[C@H](C)O1 [Doxorubicin, reference compound] | 1.9 | 5 |  |  | 
CC(C)=CCOc1ccc(-c2coc3cc(OCC=C(C)C)cc(O)c3c2=O)cc1 [Compound 9, 7,4′-di-O-prenylgenistein] | > 100 | > 100 | > 100 | > 100 | > 100

From paper PMC9590589 (RSC Advances, 2022)
